Compound activity: PubChem, several laboratories
Jurkat NFkB inh: inhibitors of the PMA/ionomycin-induced NF-kB reporter in Jurkat cells; PMA/ionomycin-induced NF-kB luciferase reporter, luminescence; actives 0.53% (n = 330,000); inhibition, % at 4 µM; AID 435003; in the data active = inhibition above about 50%
aDG glyco act: increases alpha dystroglycan glycosylation; Pro5-aDG cells, alpha-DG glycosylation AlphaScreen (IIH6); 0% Pro5, 100% B10-LARGE cell signal; activation, % at 10 µM; actives 0.22% (n = 360,000); AID 624168;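 active = activation of at least 8% versus controls, or a plate z-score of at least 8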;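 also: Pro5 are CHO cells carrying HIG-tagged alpha-DG that lacks glycosylation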
MPTP block: blocks calcium-induced mitochondrial swelling. isolated mouse mitochondria, Ca2+ swelling absorbance, 30 min. inhibition, % at 10 µM. actives 1.4% (n = 360,000). AID 602449;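 active = inhibition of 50% or more, scaled per plate between neutral and stimulator controls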
697 NFkB inh: inhibitors of the PMA/ionomycin-induced NF-kB reporter in 697 B cells; 697 B-cell NF-kB luciferase reporter, 16 h; inhibition, % at 4 µM; actives 0.33% (n = 330,000); AID 435022; in the data active = inhibition above about 35%
NR2E3 ag-1: NR2E3 (human) agonism; GST-NR2E3/biotin-RetCOR TR-FRET, 1536-well; inhibition of corepressor binding, % at 4.78 µM; actives 0.12% (n = 320,000); AID 2300;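 active = percent inhibition above the cutoff of mean plus 3 SD of all tested compounds, set per screening campaign, cut at about 20% in these data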
Target sequence (Q9Y5X4 whole entry, looked up): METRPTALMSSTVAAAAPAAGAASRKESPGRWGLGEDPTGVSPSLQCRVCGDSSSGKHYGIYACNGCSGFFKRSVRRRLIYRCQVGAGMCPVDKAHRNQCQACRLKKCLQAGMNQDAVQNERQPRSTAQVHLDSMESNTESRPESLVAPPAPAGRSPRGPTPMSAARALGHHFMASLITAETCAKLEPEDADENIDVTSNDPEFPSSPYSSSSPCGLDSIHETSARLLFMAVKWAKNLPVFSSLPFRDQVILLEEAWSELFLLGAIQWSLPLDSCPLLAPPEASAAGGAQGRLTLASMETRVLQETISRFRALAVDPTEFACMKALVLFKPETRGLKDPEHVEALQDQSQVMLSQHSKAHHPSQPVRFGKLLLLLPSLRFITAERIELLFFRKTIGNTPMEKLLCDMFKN
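System: GST-NR2E3 and biotin-RetCOR proteins; probe or stimulus: 7 nM biotin-RetCOR; doses: compound at 4.8 µM, single dose; schedule: Compound–protein incubation for 5 h at 4 °C; detection: time-resolved FRET; read-out: percent inhibition; controls: biotin wells as high control, 0.6% DMSO wells as low control; format: 1536-well plates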
NR2E3 ag-2: activates human NR2E3 receptor. inhibition of corepressor binding, % at 3.98 µM. CHO-S Gal4-NCOR/VP16-NR2E3 two-hybrid, luciferase. actives 0.35% (n = 360,000). Q9Y5X4. AID 602229;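 active = inhibition above the mean of all tested compounds plus 3 SD, cut at about 70% in these data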;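 also: higher means lower luciferase signal from less NR2E3 corepressor binding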
NR2E3 ag conf: NR2E3 agonism confirmed in two-hybrid assay. CHO-S mammalian two-hybrid NR2E3-NCOR, luciferase luminescence. shares compounds with NR2E3 ag-2. inhibition, % at 3.98 µM. actives 51% (n = 2,300);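 active = average inhibition above a cutoff equal to the mean inhibition of all tested compounds plus one SD, cut at about 70% in these data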
VP16 counter: reduces GAL4-VP16 reporter signal in NR2E3 counterscreen; shares compounds with NR2E3 ag-2; CHO-S GAL4-VP16 luciferase reporter, luminescence; inhibition, % at 3.98 µM; actives 29% (n = 2,300); AID 624379;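 active = mean inhibition above a cutoff equal to the average over all tested compounds plus one standard deviation, cut at about 70% in these data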;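 also: luciferase from a UAS reporter driven by GAL4-VP16 transactivation; higher means less reporter light so more repression of VP16 activity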
Of the large screens only hits and unclear results are named; the others gave an inactive call (follow-up assays come after a bar, where shown). A selection: hits, their analogues and other compounds. The true share with any hit is near 2.4%.

NC(c1ccccc1)c1cccs1 (stereo unspecified)	none (no result: Jurkat NFkB inh, 697 NFkB inh, NR2E3 ag-1)
COc1ccc(CNC(=O)c2sc(=O)n(Cc3ccc(-c4ccccc4)cc3)c2C)cc1OC	none (no result: Jurkat NFkB inh, 697 NFkB inh, NR2E3 ag-1) | NR2E3 ag conf 72 | VP16 counter inactive
C=CCn1c(SCC(=O)Nc2sccc2C(N)=O)nc2sc(CC)cc2c1=O	none | NR2E3 ag conf inactive | VP16 counter inactive
COc1ccc(NC(=O)c2sc(=O)n(Cc3cccc(C(F)(F)F)c3)c2C)cc1OC	none (no result: Jurkat NFkB inh, 697 NFkB inh, NR2E3 ag-1) | NR2E3 ag conf 73 | VP16 counter inactive
O=C(NC(Cc1cn(Cc2ccccc2)cn1)C(=O)O)OCC1c2ccccc2-c2ccccc21 (stereo unspecified)	none (no result: Jurkat NFkB inh, 697 NFkB inh, NR2E3 ag-1)
CCN1C(=O)[C@H]2[C@@H](c3ccc(-c4cccc(Cl)c4)c(OC)c3)N[C@@](C)(C(=O)OC)[C@H]2C1=O	none
Cc1ccc(-c2cnc(C(O)c3ccc(Cl)c(F)c3)[nH]2)cc1 (stereo unspecified)	none (no result: Jurkat NFkB inh, 697 NFkB inh, NR2E3 ag-1) | NR2E3 ag conf inactive | VP16 counter inactive
O=C(CN1CCCCC1)Nc1ccccc1Oc1ccccc1	none
CCOC(=O)Cn1c(=O)c(-c2cc(Br)ccc2N)nc2ccccc21	NR2E3 ag-2 75.6 | NR2E3 ag conf 80.1 | VP16 counter inactive
COc1cccc(N2CCN(c3nc(-c4ccccc4C)cc(=O)[nH]3)CC2)c1	NR2E3 ag-2 93 (no result: NR2E3 ag-1) | NR2E3 ag conf 98 | VP16 counter inactive
O=C(Nc1ccccc1C(=O)O)c1cc(S(=O)(=O)Nc2cccc(F)c2)ccc1Cl	none
CS(=O)(=O)N1CCc2cc(S(=O)(=O)Nc3ccc4c(c3)OCCO4)ccc21	none | NR2E3 ag conf inactive | VP16 counter inactive
O=C(O)Cn1cc(CN2CCOCC2)c2ccccc21	none
COc1cc(CN(C)c2ncnc3sccc23)ccc1OC(F)F	NR2E3 ag-2 84 | NR2E3 ag conf 74 | VP16 counter inactive
COC(=O)Nc1ccc(S(=O)(=O)N2CCCc3cccc(O)c32)cc1	none
COc1ccc(CCN2CC(C(=O)N(C)CC(=O)Nc3cccc(F)c3)CC2=O)cc1OC (stereo unspecified)	none
COc1ccc(NC(=O)C2CC(=O)N(CCc3ccc(Cl)cc3)C2)cc1 (stereo unspecified)	none
CSc1nsc(/C=C/Nc2ccc(Cl)cc2)c1C#N	none
O=C(Nc1ccccc1)OCCN1CCN(Cc2ccccc2)CCC1=O	none
Cc1ccccc1Cc1ccc(Cl)nn1	none
Cc1ccc(NC(=O)N2CCC(NC(=O)c3cccc(F)c3)CC2)cc1	none
O=C(O)c1nn(CCOc2ccccc2F)c(=O)c2ccccc12	none
Cc1cccc(-n2ncc3c2CCCC3NC(=O)c2ccc[n+]([O-])c2)c1C (stereo unspecified)	none
COc1ccc2c(c1)nc(NCCCO)n2Cc1ccccc1	none
NC(=O)C1=C[C@H](C2CCCCC2)C[C@H](OCc2ccc(CO)cc2)O1	none
Cc1cnc(C(=O)Nc2ccc(OC(F)(F)F)cc2)cn1	none
CCOc1ccc2nc(N(Cc3ccccc3)C(=O)CCNC(C)=O)sc2c1	none (no result: NR2E3 ag-1)
CCc1cc2cccc(C)c2nc1SCC(=O)N1CCN(C(=O)c2ccco2)CC1	none
CNc1cc(C)c(C#N)c2nc3ccccc3n12	none
CCN(CC(=O)Nc1cc(Cl)ccc1C)C(=O)c1ccc(N2CCCC2=O)cc1	none
CCc1ccc(-c2nc(CSCC(=O)NCCCN3CCCC3=O)c(C)o2)cc1	NR2E3 ag-2 71 | NR2E3 ag conf 90 | VP16 counter inactive
CCOC(=O)c1sc(NC(=O)CSc2nc3cccnc3n2C)nc1C	none
Cn1ncc(S(=O)(=O)Cc2ccccc2)c(Cl)c1=O	none | NR2E3 ag conf inactive | VP16 counter inactive
O=C1C(Nc2ccc(O)cc2)=C/C(=N/S(=O)(=O)c2cccs2)c2ccccc21	NR2E3 ag-2 103 (no result: Jurkat NFkB inh, 697 NFkB inh, NR2E3 ag-1) | NR2E3 ag conf 100 | VP16 counter 99
CN(C)c1ccc(/C=C/c2ccc3ccccc3n2)cc1	none (no result: Jurkat NFkB inh, 697 NFkB inh)
CCC1=C(CC2NCCc3ccccc32)CC2c3cc(OC)c(OC)cc3CCN2C1 (stereo unspecified)	NR2E3 ag-2 97.3 (no result: Jurkat NFkB inh, 697 NFkB inh, NR2E3 ag-1) | NR2E3 ag conf 90.5 | VP16 counter 87.2
O=C(Cc1nnc(NC(=O)Nc2ccc(Cl)cc2)s1)NCc1ccccc1	none
Cc1c(C)n(CCc2ccccc2)c2ncnc(NCCO)c12	none
COc1ccc(CCNC(=O)/C=C/c2ccc3ccccc3n2)cc1OC	none | NR2E3 ag conf inactive | VP16 counter inactive
Cc1cc(C)c2nc(C(F)(F)F)c(C#N)c(N)c2c1	none
CCc1ccc([C@H]2C(C(=O)O)=C[C@@H](CC3CCCC3)N2S(=O)(=O)c2ccc(C)cc2)cc1	none (no result: NR2E3 ag-1) | NR2E3 ag conf inactive | VP16 counter inactive
Cc1c(NC(=O)CCc2ccc(S(=O)(=O)N3CCOCC3)cc2)c(=O)n(-c2ccccc2)n1C	none (no result: Jurkat NFkB inh, 697 NFkB inh, NR2E3 ag-1)
CCCCOc1ccc(NC(=O)Nc2nnc(C)s2)cc1	none
COc1ccc(NC(=O)CSc2nnc(-c3cccnc3)o2)c(OC)c1	none
Cc1ccc(/C=N/NC(=O)c2ccc3c(c2)OCCO3)s1	none
COC(=O)[C@]1(Cc2ccccc2)N[C@H](CN(C)C(=O)Nc2ccc(C)cc2)[C@@H]2C(=O)N(C)C(=O)[C@@H]21	none (no result: NR2E3 ag-1)
Clc1ccc(Nc2ccccc2)nn1	none
Cn1ccc2c(-c3ccc(CO)cc3)cc3c(c21)C1CCC3C1 (stereo unspecified)	none (no result: Jurkat NFkB inh, 697 NFkB inh, NR2E3 ag-1)
Cc1cc(Cl)ccc1C(O)c1ncc(-c2ccccc2Cl)[nH]1 (stereo unspecified)	none (no result: Jurkat NFkB inh, 697 NFkB inh, NR2E3 ag-1)
Cc1ccc(OCCOC(=O)c2cc(S(=O)(=O)N3CCCCC3)ccc2N2CCOCC2)cc1	none | NR2E3 ag conf 71.5 | VP16 counter inactive
Cn1cc(C(=O)c2ccc(Cl)cc2)cc1-c1nc2ccccc2n1C	none | NR2E3 ag conf inactive | VP16 counter inactive
O=C(C1CC1)N1CCc2cc(S(=O)(=O)NCC3COc4ccccc4O3)ccc21 (stereo unspecified)	none | NR2E3 ag conf inactive | VP16 counter inactive
Cc1ccc(NC(=O)c2sc3ncn(CC(=O)N4CCN(c5ccccn5)CC4)c(=O)c3c2C)cc1F	NR2E3 ag-2 76.1 | NR2E3 ag conf inactive | VP16 counter inactive
